In ChEMBL document CHEMBL3853309, “Lovastatin Analogues from the Soil-Derived Fungus Aspergillus sclerotiorum PSU-RSPG178” (J Nat Prod, 2016) one finds IC50, inhibition and Activity data, which are given here for eleven molecules.

Activity calls are given as the source filed them. No cut-off for these calls is given here.

The nature of series [1]: Cytotoxicity against human KB cells by resazurin microplate assay. The series is classed as functional, cell-based. Summed up: (§1)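 KB and MCF-7 cells assayed by resazurin microplate method; positive controls ellipticine and doxorubicin for KB, doxorubicin and tamoxifen for MCF-7.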
Background: Resazurin is reduced to fluorescent resorufin, in cell work by metabolically active cells.

The nature of series [2]: Cytotoxicity against African green monkey Vero cells. The series is classed as toxicity, cell-based. To be noted: African green monkey (Chlorocebus sabaeus). Summed up: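 Vero (African green monkey kidney fibroblast) cells tested in triplicate by the Hunt et al. method; ellipticine positive control.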
The nature of series [3]: Cytotoxicity against human MCF7 cells by resazurin microplate assay. Type of series: functional, cell-based. Summed up: as §1
Series [4] deals with T1, 3-hydroxy-3-methylglutaryl-coenzyme A reductase (Homo sapiens) (UniProt P04035).
T1 sequence (whole entry): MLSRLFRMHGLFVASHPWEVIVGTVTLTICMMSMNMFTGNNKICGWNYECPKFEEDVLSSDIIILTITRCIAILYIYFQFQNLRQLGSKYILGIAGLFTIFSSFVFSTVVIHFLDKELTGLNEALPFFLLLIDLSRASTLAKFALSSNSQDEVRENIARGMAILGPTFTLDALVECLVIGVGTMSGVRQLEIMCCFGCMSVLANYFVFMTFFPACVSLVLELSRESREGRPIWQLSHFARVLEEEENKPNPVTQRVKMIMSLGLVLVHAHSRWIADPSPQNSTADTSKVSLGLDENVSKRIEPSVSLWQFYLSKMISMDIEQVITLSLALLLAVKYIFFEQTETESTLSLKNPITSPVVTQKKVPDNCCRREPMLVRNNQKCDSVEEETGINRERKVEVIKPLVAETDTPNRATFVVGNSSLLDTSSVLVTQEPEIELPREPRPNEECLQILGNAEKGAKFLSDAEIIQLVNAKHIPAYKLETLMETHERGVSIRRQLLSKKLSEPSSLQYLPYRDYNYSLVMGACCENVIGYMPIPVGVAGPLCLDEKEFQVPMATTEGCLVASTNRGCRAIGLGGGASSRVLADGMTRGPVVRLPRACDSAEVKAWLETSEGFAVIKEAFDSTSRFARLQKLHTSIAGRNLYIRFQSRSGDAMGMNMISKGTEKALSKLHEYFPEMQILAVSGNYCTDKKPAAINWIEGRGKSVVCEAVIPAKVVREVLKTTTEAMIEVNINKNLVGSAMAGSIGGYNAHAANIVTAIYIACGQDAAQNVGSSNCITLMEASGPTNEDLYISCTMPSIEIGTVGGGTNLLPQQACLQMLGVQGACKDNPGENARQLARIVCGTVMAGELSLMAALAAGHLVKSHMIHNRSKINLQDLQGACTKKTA
The experiment in a line: Inhibition of human HMGR catalytic domain at 200 uM using HMG-CoA as substrate measured every 20 secs for 10 mins relative to control. The essentials: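 Sigma HMG-CoA reductase kit, modified: 1× assay buffer, NADPH, HMG-CoA (800 μM final), test compound at 200 μM final; reaction started by adding human HMGR catalytic domain (0.6 μM final) at 37 °C. NADPH oxidation followed at 340 nm for 10 min, 20 s intervals.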

In series [5] the target is T2, 3-hydroxy-3-methylglutaryl-coenzyme A reductase (Homo sapiens, UniProt P04035).
T2 sequence (P04035 whole entry): T1 sequence (whole entry)
The experiment in a line: Inhibition of human HMGR catalytic domain using 800 uM HMG-CoA as substrate measured every 20 secs for 10 mins. The essentials: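 Dose-response format of the kit assay: 1× buffer, NADPH, 800 μM HMG-CoA, graded compound concentrations, human HMGR catalytic domain 0.6 μM final added to start at 37 °C.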

Series [6] addresses T1, 3-hydroxy-3-methylglutaryl-coenzyme A reductase (Homo sapiens). The experiment in a line: Binding affinity to human HMGR catalytic domain at 50 uM in presence of 800 to 3200 uM HMG-CoA as substrate measured every 20 secs for 10 mins. Summed up:
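Direct-interaction test: compound at 50 μM with HMG-CoA at 800, 1600 and 3200 μM, plus NADPH and human HMGR catalytic domain at 37 °C. Activity read at 340 nm for 10 min at 20 s intervals, reported as percent inhibition versus untreated control; n = 3.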

Series [7] has the same target. To be noted: 1 uM.
Another series relates to Plasmodium falciparum. The series can be described thus: Antimalarial activity against multi-drug-resistant Plasmodium falciparum K1 by microculture radioisotope technique. The series is classed as functional. The essentials: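 Parasite: P. falciparum K1 (multidrug-resistant). Growth inhibition read by a microculture radioisotope method adapted from a published protocol. Dihydroartemisinine and mefloquine served as reference standards.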

For orientation: IC50 means the concentration that gives 50% inhibition. Turning to `Cc1c2ccncc2c(C)c2c1[nH]c1ccccc12` [ELLIPTECINE], the IC50 worked out at 2.03 µM in series [1] and 1 µM in series [2].
In series [3], `COc1cccc2c1C(=O)c1c(O)c3c(c(O)c1C2=O)C[C@@](O)(C(=O)CO)C[C@@H]3O[C@H]1C[C@H](N)[C@H](O)[C@H](C)O1` [DOXORUBICIN] gave an IC50 of 6.75 µM.
Molecule `CC/C(=C(\c1ccccc1)c1ccc(OCCN(C)C)cc1)c1ccccc1` [TAMOXIFEN] showed a concentration for half-maximal inhibition (IC50) in series [3] of 6.99 µM.
A word on the inhibition: it is the percentage by which the read-out fell short of the control. With `CC[C@H](C)C(=O)O[C@H]1C[C@@H](C)C[C@@H]2C=C[C@H](C)[C@H](CC[C@@H]3CC=CC(=O)O3)[C@@H]12`, the IC50 is 15.2 µM in series [1] and 14.5 µM in series [2]. This molecule also yielded an inhibition in series [4] of 17.2%.
Regarding `CC[C@H](C)C(=O)O[C@H]1C[C@@H](C)[C@H](O)C2=C[C@@H](O)[C@H](C)[C@H](CC[C@@H]3CC=CC(=O)O3)[C@H]21`, the results for the IC50 in series [1], in series [2] and in series [5] were 31.6 µM, 40 µM and 387 µM, respectively. This molecule also showed an inhibition in series [4] of 50%. The result in series [6] was Active.
In the case of `CC[C@H](C)C(=O)O[C@H]1C[C@H](O)C=C2C=C[C@H](C)[C@H](CC[C@@H](O)C[C@@H](O)CC(=O)O)[C@H]21`, the inhibition in series [7] came to 90.4%.
For `C[C@H]1[C@@H](O)O[C@@H]2O[C@@]3(C)CC[C@H]4[C@H](C)CC[C@@H]1[C@@]24OO3` [ARTENIMOL], the IC50 in the series on Plasmodium falciparum was 0.0023 µM.
Same read-out and setting: the result for `O[C@@H](c1cc(C(F)(F)F)nc2c(C(F)(F)F)cccc12)[C@H]1CCCCN1` [(S,R)-MEFLOQUINE] reads 0.0269 µM.
Turning to `CC[C@H](C)C(=O)O[C@H]1C[C@@H](C)[C@H](OC(C)=O)C2=C[C@@H](OC(C)=O)[C@H](C)[C@H](CC[C@@H]3CC=CC(=O)O3)[C@H]21`, the IC50 stood at 19.8 µM in series [1], 74.7 µM in series [3] and 8.4 µM in series [2]. The molecule also gave an inhibition in series [4] of 20.4%.
With `CC[C@H](C)C(=O)O[C@H]1C[C@@H](C)C=C2C=C[C@H](C)[C@H](CC[C@@H]3C[C@@H](O)CC(=O)O3)[C@H]21` [LOVASTATIN], the half-maximal inhibitory concentration (IC50) in series [1] came to 15.6 µM; in series [2] it was 2.2 µM. The molecule also returned an inhibition in series [4] of 42%. Also, the outcome in series [6] was Active.
In the case of `CC[C@H](C)C(=O)O[C@H]1C[C@@H](C)C=C2C=C[C@H](C)[C@H](CC[C@@H]3CC=CC(=O)O3)[C@H]21`, the IC50 stood at 20.1 µM in series [1], 57.3 µM in series [3] and 8.1 µM in series [2]. In series [4], the inhibition is 8.4%.
